We go through 2 molecules from publication PMC3005847 (Biochemistry, 2010).

Structures are written as SMILES. Numbering of substitutions follows the chain as printed.

Assay [1] has as its target T1, T. foetus IMPDH wild-type (Tritrichomonas foetus, UniProt P50097). As to conditions: cited from earlier work.
For assay [2], the target named is T1, T. foetus IMPDH wild-type. The experiment in a line: Equilibrium dissociation constant by intrinsic protein fluorescence, wild-type. It counts as binding. As to conditions: corrected for non-specific quenching, assay buffer, 25 °C.
In assay [3] the target is T2, T. foetus IMPDH R322E (Tritrichomonas foetus, UniProt P50097, R322E).
T2 sequence (P50097 1-503 R322E): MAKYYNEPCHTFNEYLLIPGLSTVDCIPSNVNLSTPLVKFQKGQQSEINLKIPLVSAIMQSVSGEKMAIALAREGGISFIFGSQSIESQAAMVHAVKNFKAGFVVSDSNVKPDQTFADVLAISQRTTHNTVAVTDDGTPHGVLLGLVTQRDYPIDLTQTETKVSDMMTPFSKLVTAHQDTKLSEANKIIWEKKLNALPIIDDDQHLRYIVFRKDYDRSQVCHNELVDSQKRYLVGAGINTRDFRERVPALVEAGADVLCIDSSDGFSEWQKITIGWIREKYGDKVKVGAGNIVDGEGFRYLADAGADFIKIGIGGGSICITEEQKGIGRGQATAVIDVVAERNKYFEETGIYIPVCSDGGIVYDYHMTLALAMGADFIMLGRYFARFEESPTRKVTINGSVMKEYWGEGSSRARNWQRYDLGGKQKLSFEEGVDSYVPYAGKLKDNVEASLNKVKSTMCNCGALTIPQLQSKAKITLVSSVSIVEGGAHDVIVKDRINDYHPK
The experiment in a line: Steady-state kinetics, R322E. It counts as biochemical. As to conditions: read-out: Km NAD^+, pH 8.0, 25 °C. An outline of the steps:
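Mutant enzyme was expressed in IMPDH-deficient E. coli H712 and IMP-affinity purified. Assay buffer was 50 mM Tris-Cl pH 8.0, 100 mM KCl, 1 mM DTT, at 25 °C. NADH production was monitored at 340 nm (ε = 6.22 mM−1cm−1). Initial velocities were fitted to Michaelis–Menten or to a form with uncompetitive substrate inhibition, giving Km.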

The target of a further assay is T3, T. foetus IMPDH E323A (Tritrichomonas foetus, UniProt P50097, E323A).
T3 sequence (P50097 1-503 E323A): T2 sequence (P50097 1-503 R322E) with E322R, E323A
Description: Steady-state kinetics, E323A. It counts as biochemical. As to conditions: read-out: Km NAD^+, pH 8.0, 25 °C.

Another assay has as its target T4, T. foetus IMPDH Q324A (Tritrichomonas foetus, UniProt P50097, Q324A).
T4 sequence (P50097 1-503 Q324A): T2 sequence (P50097 1-503 R322E) with E322R, Q324A
The experiment in a line: Steady-state kinetics, Q324A. It counts as biochemical.

In the next assay the target is T5, T. foetus IMPDH R322A (Tritrichomonas foetus, UniProt P50097, R322A).
T5 sequence (P50097 1-503 R322A): T2 sequence (P50097 1-503 R322E) with E322A
The experiment in a line: Steady-state kinetics, R322A. It counts as biochemical. As to conditions: read-out: Km NAD^+, pH 8.0, 25 °C.

In assay [4] the target is T2, T. foetus IMPDH R322E. Description: Equilibrium dissociation constant by intrinsic protein fluorescence, R322E. Format: binding. As to conditions: assay buffer, 25 °C. An outline of the steps: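 NAD+ titrated into 0.2–0.3 µM R322E enzyme. The enzyme was expressed in IMPDH-deficient E. coli H712 and IMP-affinity purified. Assay buffer was 50 mM Tris-Cl pH 8.0, 100 mM KCl, 1 mM DTT, at 25 °C. Intrinsic protein fluorescence read at ex 295 / em 344 nm, corrected for inner-filter effect. Nonspecific quenching measured by titrating ligand into L-tryptophan. Kd taken from the corrected binding curve.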

Assay [5] has as its target T2, T. foetus IMPDH R322E. Description: Multiple-inhibitor kinetics with tiazofurin and ADP, R322E. Format: biochemical. As to conditions: R322E relative to wild-type. An outline of the steps: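 Mutant enzymes were expressed in IMPDH-lacking E. coli H712 and purified by IMP-affinity chromatography. Tiazofurin and ADP were varied together in assay buffer (50 mM Tris-Cl pH 8.0, 100 mM KCl, 1 mM DTT) at 25 °C. NADH formation was followed at 340 nm. Initial velocities were fitted to a two-inhibitor equation giving Ki, Kj and interaction constant α.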

Usually Km stands for the concentration of substrate that gives half-maximal velocity. By Kd is commonly meant a measure of binding affinity in units of concentration. Read a low Kd as a tighter complex. For `NC(=O)c1ccc[n+]([C@@H]2O[C@H](COP(=O)([O-])OP(=O)(O)OC[C@H]3O[C@@H](n4cnc5c(N)ncnc54)[C@H](O)[C@@H]3O)[C@@H](O)[C@H]2O)c1` [NAD^+], the Km in assay [1] (read-out: Km NAD^+) is 150 ± 30 µM; on T. foetus IMPDH R322E [3] it was 2600 ± 700 µM; at T. foetus IMPDH E323A, 300 ± 20 µM; at T. foetus IMPDH Q324A (read-out: Km NAD^+, pH 8.0, 25 °C), 120 ± 20 µM; at T. foetus IMPDH R322A it was 910 ± 90 µM. Moreover, the “Kii NAD^+” value in assay [1] (uncompetitive substrate inhibition) is given as 7 ± 2 mM; on T. foetus IMPDH Q324A (uncompetitive substrate inhibition, pH 8.0, 25 °C), 2.4 ± 0.3 mM. In addition, the Kd is 27 ± 6 µM in assay [2] and 37 ± 10 µM at T. foetus IMPDH R322E [4].

With `NC(=O)c1csc([C@@H]2O[C@H](CO)[C@@H](O)[C@H]2O)n1` [TAZ, tiazofurin], the “Decrease in affinity of tiazofurin caused by the mutation (factor)” value on T. foetus IMPDH R322E [5] is given as > 3.
